INS promoter act: activators of insulin promoter-driven GFP, primary screen, imaging, TRM-6 cells (human fetal islet line), eGFP reporter, cell count. plate-scaled: unstimulated 0, stimulated control 100. activation, % at 2 µM. actives 0.81% (n = 130,000);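 active means activation at 2 µM above a set limit, confirmed on inspection of the cell images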;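 further: share of cells whose green reporter signal exceeds an intensity cutoff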
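Test system: TRM-6 insulin promoter–eGFP reporter cells / Quantity: 1,000 cells per well / Reagent: tamoxifen inducer, 0.75 µM, in seeding medium / Compound dosing: 2 µM final, single concentration / Schedule: overnight tamoxifen, then two-day compound incubation at 37 °C / Measured by: automated fluorescence imaging of paraformaldehyde-fixed, Hoechst-counterstained cells, green channel / Read-out: percent activation from GFP-positive cell fraction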
Starred values were filed as active, the others as inactive. This excerpt belongs to a sample that is enriched for hits.

SMILES | INS promoter act
O=C(C1CCCO1)N1CCN(C(=S)Nc2ccc(F)cc2)CC1 (centres undefined) | -3
COc1ccc(NC(=O)CSc2ccc3c4c(cccc24)C(=O)c2ccccc2-3)cc1 | 111
CC(C)(C)NC(=O)/C(=C\c1ccccc1F)NC(=O)c1ccc([N+](=O)[O-])cc1 | 0
S=c1[nH]nc(COc2ccc3ccccc3c2)o1 | 107
c1ccc(CC(Nc2ccccn2)c2ccccc2)cc1 (centres undefined) | 0
Cc1cc(Cl)ccc1OCC(=O)N1CCCCC1 | -7
O=C(CCl)N(c1ccc(Cl)cc1)c1c[nH]c2ccccc12 | 257*
COc1ccc(CNC(=O)C(c2ccc(C)cc2)N(Cc2cccs2)C(=O)c2ccc3c(c2)OCCO3)cc1 (centres undefined) | 4
Cn1cccc1/C=C(/C#N)c1ccc(F)cc1 | 438*
CC(NC(=O)Cc1c(F)cccc1Cl)C1CCCO1 (centres undefined) | -3
CC(=O)/C(C(=N)N1CCN(c2cccc(Cl)c2)CC1)=C(\C)O | -6
CC(=O)c1ccc(Oc2nc(-c3cccnc3)nc3ccccc23)cc1 | 0
COc1ccc(NC(=O)C2CC(=O)OC23CCOC(C)(C)C3)cc1 (centres undefined) | 3
COC(=O)CN1C(=S)N(Cc2ccccc2)C(=O)C1CC(=O)Nc1ccc(OC)cc1 (centres undefined) | -80
CCN(CC)CCn1c(OC)cc(=O)[nH]c1=O | 500*
Cc1[nH]c2ccccc2c1/C=C/c1nc2ccccc2c(=O)n1CCO | 0
CC(=O)c1cnc2c(-c3ccc(Cl)cc3)cnn2c1C | 585*
N#C/C(=C(/O)C(Cl)c1ccccc1)c1nc2ccccc2s1 (centres undefined) | -3
Cc1c(O)c(=O)ccn1Cc1ccccc1 | 257*
Cc1cccc(-n2c(C)cc(C=C3C(=O)c4ccccc4C3=O)c2C)c1 | 7
CC(=O)Nc1cc(N=Cc2ccc(O)cc2O)c(Cl)cc1Cl | 5
COc1ccc(C(=O)OCC(=O)Nc2ccc(F)cc2F)cc1OC | -3
CCOC(=O)Cc1csc(NC(=S)NC(=O)c2cccc([N+](=O)[O-])c2)n1 | 147
S=C(c1ccc(-c2ccccc2Cl)o1)N1CCOCC1 | 7
CCN1/C(=C\C=C(C(C)=O)C(C)=O)Sc2ccccc21 | 669*
SMILES | INS promoter act
CC1(NC(=S)N(CCO)CCO)CCS(=O)(=O)C1 (centres undefined) | -4
Cc1ccc(-n2ncc3c(SCc4ccccc4)ncnc32)cc1 | 9
CC(C(=O)N1CCOCC1)N1C(=O)c2ccccc2C1=O (centres undefined) | 282
O=C(c1ccco1)N1CCN(S(=O)(=O)c2cccs2)CC1 | -77
O=C(CNC(=O)OCc1ccccc1)NCC(=O)N1CCCC1C(=O)OCc1ccccc1 (centres undefined) | 8
C/C(N)=C(/C#N)C(=O)CSc1nnc(COc2cc(C)ccc2C)o1 | 3
CN(C)c1ccc(/C=N/N2C(=N)N(c3ccccc3)C(=S)C2=Nc2ccccc2)cc1 | 252
CC(c1nnc(SCC(=O)N2CCc3ccccc32)n1-c1ccc(Cl)cc1)N(C)C (centres undefined) | -3
CCc1nnc(NC(=O)/C=C/c2ccco2)s1 | -6
CCN(CC)c1nc(OC)nc(-n2nnc(C(C)=O)c2C)n1 | 8
CCc1ccc(NC(=O)CC2C(=O)Nc3c2c(=O)n(C)c(=O)n3C)cc1 (centres undefined) | 3
COc1ccccc1NS(=O)(=O)c1cc(C)ccc1C | 10
O=C(Nc1ccccc1N1CCOCC1)c1ccccc1NS(=O)(=O)c1ccc(F)cc1 | 8
O=C1C(C2=C(O)c3ccccc3C2=O)=Nc2ccccc21 | 440*
COC(=O)c1nn(-c2ccccc2)c(Sc2ccc(Br)cc2)c1/C=N/O | 6
Cc1cc(C)c(NC(=S)N(CCc2ccncc2)C(C)C)c(C)c1 | 7
C=CCc1cc(OC)ccc1OCCOCCN1CCc2ccccc2C1 | 144
COc1cccc(N2CCN(Cc3nc4ccccc4c(=O)[nH]3)CC2)c1 | -79
CCCN1C(=O)CC(c2ccco2)Sc2ccccc21 (centres undefined) | 3
Cc1ccc(-c2nnn(CC(=O)N(c3ccccc3)C(C(=O)NC(C)(C)C)c3cccs3)n2)o1 (centres undefined) | 100
O=C(CN1CCOCC1)N1CCN(S(=O)(=O)c2ccccc2)C1c1ccccc1 (centres undefined) | -3
O=C(O)/C=C/C(=O)NCCc1ccccc1 | 321*
CCOC(=O)c1cc(C)n(Cc2ccc(OCC)c(OC)c2)c1C | 86*
CCCN1C(=O)c2cccc3c(N4CCCCC4)ccc(c23)C1=O | 245*
O=C1OC(N2CCN(C(=O)C3CCCO3)CC2)c2ccccc21 (centres undefined) | 173*
SMILES | INS promoter act
Cc1ccc(S(=O)(=O)N(CC(=O)N2CCCCC2)c2cccc(C)c2)cc1 | 114
Cc1ccc(OCCCC(=O)NC(C)c2ccccc2)cc1 (centres undefined) | 0
OC(CNCC1CCCO1)Cn1c2ccc(Cl)cc2c2cc(Cl)ccc21 (centres undefined) | 89*
Clc1ccc(-n2ncc3c(NCC4CCCO4)ncnc32)cc1 (centres undefined) | 0
COc1ccc(CN(C)C(C)C(=O)Nc2ccc(S(=O)(=O)N3CCCC3)cc2)c(OC)c1OC (centres undefined) | -7
Cc1ccc(C(=O)COC(=O)CNC(=O)c2cccs2)cc1C | -4
Cc1ccc(C2NNC(=O)C2NC(=O)c2ccccc2)cc1 (centres undefined) | 0
COc1cc(NC(=O)CN(C)C2CCCCC2)c(C)cc1[N+](=O)[O-] | 9
Cc1ccc(S(=O)(=O)NCC2NCCc3ccccc32)cc1 (centres undefined) | 0
CCOC(=O)c1nn(-c2ccc(Cl)cc2)c2nnc(Cc3ccccc3)c(=O)n12 | -3
O=C(CC1NC(=O)NC1=O)Nc1cccc2ccccc12 (centres undefined) | 569*
CCOC(=S)N/C(=N\S(=O)(=O)c1ccc(C)cc1)c1ccccc1 | -4
O=c1[nH]c(CS(=O)(=O)c2ccccc2)nc2ccccc12 | 6
O=C(NN1C(=O)c2cc(Br)ccc2NC1c1cc(Br)cc(Br)c1O)c1ccncc1 (centres undefined) | 0
Cc1ccc(N2CC(C(=O)Nc3ccccc3C(=O)NC3CCCCC3)CC2=O)cc1C (centres undefined) | -5
CN(C)S(=O)(=O)Oc1cc(Cl)ccc1C(=O)Nc1ccc(F)cc1F | -7
C=CCNC(=S)NS(=O)(=O)c1cccs1 | -10
CCOC(=O)C1CCCN(CCC(=O)Nc2ccc(C)cc2)C1 (centres undefined) | 528*
O=C(Nc1ccncc1)C1(c2ccccc2)CCCC1 | 0
Cc1cccc(C(=O)NCC(=O)N2CC(=O)Nc3ccccc32)c1 | -4
CCOc1cc(/C=C(/C#N)c2ccc(F)cc2)ccc1OCc1ccc(C(=O)O)o1 | 226
CC(C)=NOCc1ccc(-c2cn([C@@H]3COC[C@H]3O)nn2)cc1 | 5
CCC1CCCCN1c1ccc([N+](=O)[O-])cc1/C=N/NC(=O)Cn1c2ccccc2c(=O)c2ccccc21 (centres undefined) | -3
CCC(=O)Nc1cccc(-n2nnnc2SCC(=O)N2CCCCC2)c1 | -5
CCc1cc[n+](-c2nc3ccccc3nc2[N-]S(=O)(=O)c2ccc(Br)s2)cc1 | -8
O=c1c2ccccc2nnn1CSc1nnc(-c2cccs2)n1Cc1ccccc1 | 4
CC(c1ccccc1)N(NC(=O)C(O)(c1ccccc1)c1ccccc1)C(=O)c1ccccc1 (centres undefined) | 162
CCC(/C=N/NC(=O)CCCCC(=O)N/N=C/C(CC)CC)CC | 8

Screening data deposited in PubChem BioAssay by Columbia University Molecular Screening Center.
